# Test results: PubChem BioAssay AID651740 (Broad Institute, 2012)
# Out of some 5,600 compounds screened, about 1,200 (21%) were called active. About 3% were inconclusive and are not listed. Only a sample is shown. Unmarked numbers belong to inactive results.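 How the source made its calls: active means mean inhibition above about 95%, with at least 55% of replicates also reaching it (limit read from the data); inconclusive means meets just one of the two conditions; inactive means meets neither condition.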
# Experiment: Trypanosoma cruzi growth blockers in host fibroblasts – NIH3T3 host cells, beta-gal parasites, cherry-pick, set 2, confirmation (AID 651740);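 further: plate controls were neutral control median for no effect and positive control median for full effect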
# Details: T. cruzi beta-gal in NIH3T3, GalScreen luminescence, 90 h; at 2.09 µM; active compounds read high
# Summary of the method: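 Test system: beta-gal T. cruzi in mouse NIH/3T3 fibroblasts. Quantity: 5,000 host cells per well. Buffer or medium: DMEM plus 2% fetal bovine serum, 1% PSG. Reagent: 5000 trypomastigotes per well. Timing: 3 h host cell attachment, then ≥90 h compound-parasite co-culture, 60 min GalScreen. Technique: luminescence, GalScreen.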
row,Structure (SMILES),inhibition
1,C[C@H]1CN([C@@H](C)CO)S(=O)(=O)c2ccc(C3=CCCCC3)cc2O[C@@H]1CN(C)Cc1ccccc1,109% (active)
2,CS(=O)(=O)N1[C@@H](C#N)[C@H](c2ccc(C#CC3CCCCC3)cc2)[C@@H]1CO,35.7%
3,COc1ccc(S(=O)(=O)N2CCCCN3[C@H](C2)[C@H](c2ccc(C#CCC(C)C)cc2)[C@@H]3CO)cc1,109% (active)
4,C[C@H]1CCCCO[C@@H](CN(C)C(=O)NC2CCCCC2)[C@@H](C)CN([C@@H](C)CO)C(=O)c2cc(NS(=O)(=O)c3ccc(Cl)cc3)ccc2O1,68%
5,CC(C)(C)[S@@](=O)N1Cc2cc(C(=O)NCc3ccc4c(c3)OCO4)nc(-c3cccc(-c4ccccc4)c3)c2[C@H]1CCO,91.6%
6,COc1cccc(S(=O)(=O)Nc2ccc3c(c2)[C@H]2C[C@H](CC(=O)NCc4ccc(Cl)cc4)O[C@H](CO)[C@H]2O3)c1,2.49%
7,C[C@@H]1CN([C@@H](C)CO)S(=O)(=O)c2ccc(C#Cc3ccccc3)cc2O[C@@H]1CN(C)C(=O)Nc1ccccc1,99.8% (active)
8,COc1cccc(C#Cc2ccc([C@@H]3[C@H](C#N)N[C@H]3CO)cc2)c1,97.1% (active)
9,C[C@@H]1CCCCO[C@@H](CN(C)Cc2ccc(C(F)(F)F)cc2)[C@@H](C)CN([C@H](C)CO)C(=O)c2cc(NC(=O)Nc3ccccc3)ccc2O1,64.3%
10,COc1cccc(S(=O)(=O)N2CCCCN3[C@H](C2)[C@H](c2ccc(C#CC(C)C)cc2)[C@@H]3CO)c1,103% (active)
11,COc1ccc(S(=O)(=O)N(C)C[C@H]2Oc3c(NC(=O)Nc4cccc5ccccc45)cccc3C(=O)N([C@@H](C)CO)C[C@H]2C)cc1,90.2%
12,C[C@@H]1CCCCO[C@@H](CN(C)S(=O)(=O)c2ccc(Cl)cc2)[C@H](C)CN([C@@H](C)CO)C(=O)c2cc(NC(=O)Cc3ccccc3)ccc2O1,80.6%
13,CC(=O)N(C)C[C@@H]1[C@@H](c2ccc(-c3ccccc3F)cc2)[C@@H](CO)N1C(C)=O,26.5%
14,Cc1noc(C)c1S(=O)(=O)Nc1ccc2c(c1)C(=O)N([C@@H](C)CO)C[C@H](C)[C@@H](CN(C)C(=O)Nc1cccc3ccccc13)OCCCC[C@H](C)O2,42.4%
15,C[C@H]1CCCCO[C@H](CN(C)S(=O)(=O)c2ccc(Cl)cc2)[C@@H](C)CN([C@@H](C)CO)C(=O)c2cc(NC(=O)Nc3ccc4c(c3)OCO4)ccc2O1,105% (active)
16,C[C@@H]1CN([C@H](C)CO)S(=O)(=O)c2ccc(C#CC3CCCC3)cc2O[C@@H]1CN(C)C(=O)Cc1ccncc1,66.3%
17,O=C(Nc1cccc(F)c1)N1CCCCN2[C@H](CO)[C@H](c3ccc(C#CC4CC4)cc3)[C@@H]2C1,89.3%
18,CO[C@H](CN(C)S(=O)(=O)c1ccc(Cl)cc1)[C@@H](C)CN(Cc1ccccc1Cl)[C@H](C)CO,48.7%
19,C[C@@H](O)C#Cc1ccc([C@@H]2[C@H](CO)N3CCCCN(S(=O)(=O)c4ccccc4)C[C@@H]23)cc1,12%
20,C[C@@H]1CN([C@@H](C)CO)C(=O)c2cc(NC(=O)Nc3cccc4ccccc34)ccc2O[C@@H](C)CCCCO[C@H]1CN(C)Cc1ccccc1,94.8%

row,Structure (SMILES),inhibition
1,COc1ccc(-c2ccc([C@H]3[C@H]4CN(C(=O)c5ccc6c(c5)OCO6)CCCCN4[C@H]3CO)cc2)cc1,50.5%
2,C[C@H]1CN([C@@H](C)CO)S(=O)(=O)c2ccc(C#CCN(C)C)cc2O[C@@H]1CN(C)Cc1ccc(F)cc1,93.3%
3,C[C@@H]1CN([C@H](C)CO)C(=O)Cc2cc(NC(=O)Cc3ccccc3)ccc2O[C@H]1CN(C)Cc1ccc(Oc2ccccc2)cc1,20.7%
4,C[C@@H]1CCCCO[C@H](CN(C)Cc2ccccc2)[C@H](C)CN([C@H](C)CO)C(=O)c2cc(NS(=O)(=O)c3ccc(Cl)cc3)ccc2O1,107% (active)
5,COc1ccc(S(=O)(=O)Nc2ccc3c(c2)C(=O)N([C@@H](C)CO)C[C@H](C)[C@H](CN(C)Cc2ccc(C(F)(F)F)cc2)O3)cc1,42.3%
6,COc1ccccc1NC(=O)N1CCCCN2[C@H](C1)[C@H](c1ccc(-c3ccccc3)cc1)[C@@H]2CO,65%
7,C[C@H]1CN([C@@H](C)CO)C(=O)c2ccccc2-c2ccccc2CO[C@@H]1CN(C)S(=O)(=O)c1ccc(C(F)(F)F)cc1,71.5%
8,Cc1ccc(S(=O)(=O)Nc2ccc3c(c2)C(=O)N([C@H](C)CO)C[C@H](C)[C@H](CN(C)Cc2ccc(Cl)c(Cl)c2)O3)cc1,74%
9,C[C@@H]1CN([C@H](C)CO)S(=O)(=O)c2ccc(C#C[C@@H](C)O)cc2O[C@@H]1CN(C)Cc1ccc(-c2ccccc2)cc1,96.9% (active)
10,CC(C)NC(=O)Nc1ccc2c(c1)C(=O)N([C@H](C)CO)C[C@H](C)[C@H](CN(C)C(=O)Nc1ccc(C(F)(F)F)cc1)OCCCC[C@@H](C)O2,94%
11,C[C@@H]1CN([C@H](C)CO)S(=O)(=O)c2ccc(C#CC3CCCC3)cc2O[C@@H]1CN(C)Cc1cccnc1,60.2%
12,COc1ccccc1-c1ccc2c(c1)O[C@H](CN(C)S(=O)(=O)c1ccc(C)cc1)[C@@H](C)CN([C@H](C)CO)S2(=O)=O,91.3%
13,CN1C(=O)c2cc(NC(=O)c3cnccn3)ccc2OC[C@@H]2O[C@@H](CC(=O)N[C@H]3CCN(Cc4ccccc4)C3)CC[C@H]21,32.2%
14,C[C@@H]1CCCCO[C@H](CN(C)S(=O)(=O)c2ccc(F)cc2)[C@H](C)CN([C@@H](C)CO)C(=O)c2cc(NS(=O)(=O)c3ccccc3)ccc2O1,47.8%
15,O=C(NCc1ccccn1)[C@@H]1[C@@H](CO)[C@@H]2Cn3c(ccc(/C=C/c4ccccc4)c3=O)[C@H]1N2CC1CC1,22.2%
16,C[C@H]1CN([C@@H](C)CO)S(=O)(=O)c2ccc(C#CC3CCCC3)cc2O[C@H]1CN(C)C(=O)Cc1ccncc1,79.4%
17,Cc1cc(C(=O)Nc2cccc3c2O[C@@H](CN(C)Cc2ccc(C(=O)Nc4ccccc4N)cc2)[C@H](C)CN([C@@H](C)CO)C3=O)n(C)n1,63.4%
18,COc1ccccc1C#Cc1ccc([C@@H]2[C@H](CO)N3CCCCN(C(=O)C4CCCC4)C[C@@H]23)cc1,98.1% (active)
19,Cc1ccc(S(=O)(=O)N(C)C[C@H]2OCCCC[C@H](C)Oc3ccc(NC(=O)Cc4ccccc4)cc3C(=O)N([C@@H](C)CO)C[C@@H]2C)cc1,95%
20,O=C(Nc1cc(Cl)cc(Cl)c1)N[C@H]1CC[C@@H](CCNS(=O)(=O)c2cccc(F)c2)O[C@H]1CO,2.51%
